Screening data as filed in PubChem.
Shown are actives, neighbours in structure and some others; about 0.72% of the full set was active somewhere.
hIAP activ: human IAP activation | P09923 | purified human IAP, CDP-Star luminescence, 30 min; stronger effect = higher value; 1 = vehicle-only enzyme, 0 = enzyme-free background | activation factor at 10 µM | 330,000 tested, 0.16% active | AID 2524;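 active = activation factor of the enzyme at least 2-fold when tested at 20 µM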
Target sequence (P09923 whole entry, looked up): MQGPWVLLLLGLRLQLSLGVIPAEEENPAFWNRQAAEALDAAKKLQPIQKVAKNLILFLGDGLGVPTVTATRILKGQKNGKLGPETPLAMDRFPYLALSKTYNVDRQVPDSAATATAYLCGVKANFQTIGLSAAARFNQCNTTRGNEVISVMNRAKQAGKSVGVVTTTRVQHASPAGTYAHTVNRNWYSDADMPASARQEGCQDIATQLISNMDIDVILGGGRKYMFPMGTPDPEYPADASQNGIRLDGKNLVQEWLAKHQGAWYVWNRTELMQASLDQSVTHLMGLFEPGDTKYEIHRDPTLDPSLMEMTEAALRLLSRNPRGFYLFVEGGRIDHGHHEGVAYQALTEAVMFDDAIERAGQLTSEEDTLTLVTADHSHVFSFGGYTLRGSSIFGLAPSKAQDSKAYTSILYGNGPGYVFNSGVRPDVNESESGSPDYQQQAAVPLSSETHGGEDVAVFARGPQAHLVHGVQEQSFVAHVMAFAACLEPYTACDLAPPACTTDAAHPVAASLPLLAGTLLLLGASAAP
hIAP block: blocks human intestinal alkaline phosphatase; purified IAP, CDP-Star luminescence, 30 min; 330,000 tested, 0.12% active; AID 2544; inhibition, % at 10 µM;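 active = inhibition reaching a set limit with compound at 10 µM in the primary screen, cut at about 35% in these data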;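 note: plate controls were DMSO wells with enzyme for no effect and no-enzyme buffer wells for full effect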
mIAP activ: increases mouse intestinal alkaline phosphatase activity. muIAP, CDP-Star luminescence, 30 min; stronger effect = higher value; 1 = vehicle-only enzyme signal, 0 = enzyme-free wells. activation factor at 10 µM. 330,000 tested, 0.24% active;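 active = activation factor of at least 2 at 20 µM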
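Assay system: mouse IAP enzyme; reagent: chemiluminescent substrate CDP-Star; dosing: test compounds delivered from DMSO solution; schedule: 30 min at room temperature; measured by: luminescence from enzymatic CDP-Star hydrolysis; controls: DMSO-only wells and no-enzyme negative control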
bIAP inhibitor: blocks bovine intestinal alkaline phosphatase activity | purified bovine IAP, CDP-star luminescence, 30 min | inhibition, % at 20 µM | 190,000 tested, under 10 active;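 active = over 50% inhibition of intestinal alkaline phosphatase at 20 µM in the single-dose screen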
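test system = bovine IAP enzyme | medium = DEA buffer 100 mM, pH 9.8, with MgCl2 1.0 mM, ZnCl2 0.02 mM | detection = luminescence | dosing = single compound dose of 20 µM, 2% DMSO final | incubation = 30 min reaction at room temperature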
bIAP act: intestinal alkaline phosphatase (bovine) activation; 200,000 tested, 0.17% active; purified bovine IAP, CDP-star luminescence, 30 min; stronger effect = higher value; fold of DMSO-control signal, blank-subtracted; AID 1016; activation factor at 20 µM;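 active = activation factor of 2 or more at 20 µM, a signal rise over negative controls twice the positive control's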
mIAP inh: mouse IAP inhibition. purified mouse IAP, CDP-Star luminescence, 30 min. inhibition, % at 10 µM. 330,000 tested, 0.2% active;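 active = inhibition of at least 40% at 10 µM in the primary screen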;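 note: plate controls were DMSO with enzyme for no effect and no enzyme wells for full effect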
mIAP inh confirm: mouse IAP inhibition confirmation | shares compounds with mIAP inh | purified mouse IAP, CDP-Star luminescence, 30 min | inhibition, % at 10 µM | 11,000 tested, 4.7% active | AID 434971;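 active = inhibition of at least 40% at 10 µM in either of the two replicates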;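 note: plate controls were DMSO wells with enzyme for no effect and buffer wells lacking enzyme for full effect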
Active calls of the source: *.

Results for Cc1cc(O)c2c(c1O)C(=O)[C@]13C(=C2O)C(=O)[C@@H]2[C@@H](O)[C@H]1[C@@H]1[C@H](O)[C@H]3C(=O)C3=C(O)c4c(O)cc(C)c(O)c4C(=O)[C@]312 ?
hIAP activ: 0.95; hIAP block: 5; mIAP activ: 0.53; mIAP inh: 47*; mIAP inh confirm: 41*

Results for C#CCOCCOCCOCCNc1nc(N2CCN(C(=O)CCCCCCCCCCNC(=O)[C@H]([C@@H](C)CC)n3cc(CCCCCN)nn3)CC2)nc(N2CCN(C(=O)CCCCCCCCCCNC(=O)[C@H](CCCCN)n3cc(CCCC(=O)O)nn3)CC2)n1 ?
hIAP activ: 1.1; hIAP block: -8; mIAP activ: 2.4*; mIAP inh: -142; mIAP inh confirm: -222

How did N=C1S/C(=C\c2ccco2)C(=O)N1c1nccs1 do in these assays?
hIAP activ: 1.1; hIAP block: -15; mIAP activ: 0.4; bIAP inhibitor: -10; bIAP act: 1.1; mIAP inh: 60*; mIAP inh confirm: 65*

What do the screens show for `Cc1nc(SCC(=O)Nc2ccc(OCc3ccccc3)cc2)n[nH]1`?
hIAP activ: 1.4; hIAP block: -39; mIAP activ: 0.93; bIAP inhibitor: -3; bIAP act: 1; mIAP inh: 7

How did O=C(Nc1ccccc1)Nc1cc(Cl)cc(Cl)c1 do in these assays?
hIAP activ: 1.2; hIAP block: -19; mIAP activ: 4.8*; bIAP inhibitor: 12; bIAP act: 0.9; mIAP inh: -384; mIAP inh confirm: -241

What do the screens show for `CC(=O)NN1C(=O)/C(=C\c2ccccc2)SC1=S`?
hIAP activ: 0.93; hIAP block: 7; mIAP activ: 1; bIAP inhibitor: 4; bIAP act: 1; mIAP inh: -3

What do the screens show for `Nc1ccc(-c2nnn(CC(=O)N3CCCCC3)n2)cc1`?
hIAP activ: 1.1; hIAP block: -12; mIAP activ: 0.99; mIAP inh: 1

Results for CC(C)CCNC(=O)CCSCCC(=O)NCCC(C)C ?
hIAP activ: 0.97; hIAP block: 3; mIAP activ: 1.1; bIAP inhibitor: 6; bIAP act: 0.9; mIAP inh: -6

How did COc1ccc2[nH]c3c(c2c1)CCN1C(=O)C(CC(=O)NC/C=C(\C)CCC=C(C)C)C[C@H](C(=O)N(C(C)C)C(C)C)[C@@]31C (stereo partly specified) do in these assays?
mIAP activ: 2.2*; mIAP inh: -116; mIAP inh confirm: -100

Results for CCOc1ccccc1NC(=O)CN1CCC(NC(=O)Nc2ccccc2)CC1 ?
hIAP activ: 1.8; hIAP block: -81; mIAP activ: 3.5*; mIAP inh: -249; mIAP inh confirm: -199

Results for CCC1=NN2C(=N)/C(=C/c3c(C)nn(-c4ccccc4)c3Cl)C(=O)N=C2S1 ?
hIAP activ: 1.1; hIAP block: -6; mIAP activ: 1.1; bIAP inhibitor: 5; bIAP act: 0.9; mIAP inh: -8

How did O=C(CN1CCCC1)Nc1ccc(Br)cc1[N+](=O)[O-] do in these assays?
hIAP activ: 1.2; hIAP block: -16; mIAP activ: 0.99; mIAP inh: 1

What do the screens show for `O=C1C2C3C=CC(C3)C2C(=O)N1c1n[nH]c(-c2ccccc2)n1` (stereo unspecified)?
hIAP activ: 0.95; hIAP block: 5; mIAP activ: 1; bIAP inhibitor: 47; bIAP act: 0.5; mIAP inh: 0

How did N=C1/C(=C\c2ccc(SCc3ccco3)o2)C(=O)N=C2SC=NN12 do in these assays?
hIAP activ: 1; hIAP block: -2; mIAP activ: 0.31; bIAP inhibitor: 6; bIAP act: 0.9; mIAP inh: 69*; mIAP inh confirm: 76*

How did O=C(O)c1cc(-c2ccco2)[nH]n1 do in these assays?
hIAP activ: 1.1; hIAP block: -5; mIAP activ: 0.31; bIAP inhibitor: -3; bIAP act: 1; mIAP inh: 69*; mIAP inh confirm: 68*

How did Oc1cccc(C=NCc2ccccc2)c1O do in these assays?
hIAP activ: 1.1; hIAP block: -6; mIAP activ: 0.42; bIAP inhibitor: 16; bIAP act: 0.8; mIAP inh: 58*; mIAP inh confirm: 63*

How did COC(=O)c1ccc(COC(=O)CNC(=O)c2ccc(C)s2)cc1 do in these assays?
hIAP activ: 1.1; hIAP block: -10; mIAP activ: 1; mIAP inh: -1

What do the screens show for `O=c1[nH]c(Cc2cccs2)nc2scc(-c3ccc(Cl)cc3)c12`?
hIAP activ: 0.95; hIAP block: 5; mIAP activ: 0.97; mIAP inh: 3

How did Cc1cc(C)cc(NC(=O)Nc2cc(S(=O)(=O)N(C)C)ccc2C)c1 do in these assays?
hIAP activ: 1; hIAP block: -2; mIAP activ: 4.9*; mIAP inh: -388; mIAP inh confirm: -243

What do the screens show for `FC(F)Sc1ccc(NC(=S)NC(c2ccccc2)c2ccccc2)cc1`?
hIAP activ: 1.7; hIAP block: -72; mIAP activ: 12*; bIAP inhibitor: 13; bIAP act: 0.9; mIAP inh: inactive; mIAP inh confirm: -277

How did CCOc1cc(/C=C2/C(=O)NN(c3cccc(Cl)c3)C2=O)ccc1O do in these assays?
hIAP activ: 0.67; hIAP block: 33; mIAP activ: 0.83; mIAP inh: 16

Results for COc1ccc(NC2CCCN(C(=O)CSc3ccccc3)C2)cc1OC (stereo unspecified) ?
hIAP activ: 0.91; hIAP block: 9; mIAP activ: 1.1; mIAP inh: -7

Results for CC(NC(=O)/C=C/c1ccccc1[N+](=O)[O-])C1CC2CCC1C2 (stereo unspecified) ?
hIAP activ: 0.9; hIAP block: 10; mIAP activ: 0.92; mIAP inh: 8

How did CCCCN(C(=O)CSc1cc(C)c2ccc(OC)cc2n1)c1c(N)n(Cc2ccccc2)c(=O)[nH]c1=O do in these assays?
hIAP activ: 1.1; hIAP block: -6; mIAP activ: 0.99; bIAP inhibitor: 12; bIAP act: 0.9; mIAP inh: 0

What do the screens show for `CCc1ccc(-c2cc(C(=O)N/N=C/c3ccccn3)[nH]n2)cc1`?
hIAP activ: 1.7; hIAP block: -72; mIAP activ: 1; bIAP inhibitor: -1; bIAP act: 1; mIAP inh: -3
